Results as given in ChEMBL document CHEMBL3596120, “Discovery of natural alkaloid bouchardatine as a novel inhibitor of adipogenesis/lipogenesis in 3T3-L1 adipocytes” (Bioorg Med Chem, 2015).
Active and inactive are the calls of the source.

Columns and labels:
[1] = Cytotoxicity against mouse 3T3L1 cells at 1 to 50 uM incubated for 1 to 9 days by LDH assay; format: cell-based; conditions: 3t3-l1, 50 µM
Outline: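 3T3-L1 adipocytes seeded at 7 × 10^3 cells/well, then treated 24 h later with DMSO vehicle as control. LDH in media and in cell lysates measured with a commercial kit. Cytotoxicity = LDH released into medium / maximal LDH release × 100. Maximum: […]. Blank: medium without cells.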

[2] = Cytotoxicity against mouse 3T3L1 cells assessed effect on cell morphology at 1 to 50 uM incubated for 1 to 9 days by microscopy; format: cell-based; conditions: 3t3-l1, 50 µM
3T3-L1 [3] = assay: Inhibition of adipogenesis in mouse 3T3L1 cells assessed as reduction in triglyceride content at 1 to 50 uM by colorimetric assay; format: functional, cell-based
3T3-L1 [4] = assay: Inhibition of adipogenesis in mouse 3T3L1 cells assessed as reduction in cell size at 1 to 50 uM by oil Red-O staining based microscopy; format: functional
Outline: (§1)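 After 3T3-L1 differentiation (IBMX/dexamethasone/insulin induction, insulin, then basal medium), cells were PBS-washed and fixed in 4% formalin for 60 min. Stained with filtered Oil Red O for 30 min at room temperature and imaged at 40× objective. Dye eluted with isopropanol and read at 510 nm. Three independent experiments.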

3T3-L1 [5] = assay: Inhibition of adipogenesis in mouse 3T3L1 cells assessed as reduction in lipid droplets at 1 to 50 uM by oil Red-O staining based microscopy; format: functional, cell-based; outline: as §1
3T3-L1 [6] = assay: Inhibition of adipogenesis in mouse 3T3L1 cells assessed as reduction in cell finger ring diameter size at 1 to 50 uM by oil Red-O staining based microscopy; format: functional; outline: as §1
3T3-L1 [7] = assay: Inhibition of adipogenesis in mouse 3T3L1 cells assessed as reduction in lipid content at 25 uM by colorimetric assay; format: functional
HepG2 [8] = assay: Cytotoxicity against human HepG2 cells at 1 to 100 uM by MTT assay; format: cell-based; conditions: hepg2, 100 µM
Outline: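 HepG2 cells seeded at 7 × 10^3 cells/well. After 24 h, treated with 1, 10, 25, 50 or 100 µM; DMSO vehicle control. After the set time, MTT at 0.5 mg/mL was added for 4 h at 37 °C. Formazan dissolved in DMSO and read at 490 nm. Run in triplicate.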

HepG2 [9] = assay: Inhibition of oleic acid-induced adipogenesis in human HepG2 cells assessed as reduction in triglyceride content by colorimetric assay; format: functional, cell-based
Outline: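 HepG2 cells loaded with 0.5 mM oleic acid sodium, with or without compound. Lysed in 0.2% Triton X-100 in water and sonicated. TG measured colorimetrically and normalised to cellular protein. Blank: no oleate. Three independent experiments.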

3T3-L1 [10] = assay: Inhibition of adipogenesis in mouse 3T3L1 cells assessed as reduction in triglyceride content at 25 uM treated on day 0 to 3 by colorimetric assay; format: functional; conditions: 3T3-L1, 0 h
3T3-L1 [11] = assay: Inhibition of adipogenesis in mouse 3T3L1 cells assessed as reduction in triglyceride content at 25 uM treated on day 3 to 6 by colorimetric assay; format: functional; conditions: 3T3-L1, 72 h
3T3-L1 [12] = assay: Inhibition of adipogenesis in mouse 3T3L1 cells assessed as reduction in triglyceride content at 25 uM treated on day 6 to 9 by colorimetric assay; format: functional; conditions: 3T3-L1, 144 h
3T3-L1 [13] = assay: Inhibition of adipogenesis in mouse 3T3L1 cells assessed as reduction in triglyceride content at 25 uM treated on day 0 to 3 by oil Red-O staining based microscopy; format: functional, cell-based; outline: as §1
3T3-L1 [14] = assay: Inhibition of adipogenesis in mouse 3T3L1 cells assessed as reduction in triglyceride content at 25 uM treated on day 0 to 6 by oil Red-O staining based microscopy; format: functional, cell-based; outline: as §1
3T3-L1 [15] = assay: Inhibition of adipogenesis in mouse 3T3L1 cells assessed as reduction in triglyceride content at 25 uM treated on day 0 to 9 by oil Red-O staining based microscopy; format: functional, cell-based; outline: as §1
3T3-L1 [16] = assay: Inhibition of adipogenesis in mouse 3T3L1 cells assessed as reduction in triglyceride content at 25 uM treated on day 3 to 6 by oil Red-O staining based microscopy; format: functional, cell-based; outline: as §1
3T3-L1 [17] = assay: Inhibition of adipogenesis in mouse 3T3L1 cells assessed as reduction in triglyceride content at 25 uM treated on day 3 to 9 by oil Red-O staining based microscopy; format: functional, cell-based; outline: as §1
3T3-L1 [18] = assay: Inhibition of adipogenesis in mouse 3T3L1 cells assessed as reduction in triglyceride content at 25 uM treated on day 6 to 9 by oil Red-O staining based microscopy; format: functional, cell-based; outline: as §1
3T3-L1 [19] = assay: Induction of cell cycle arrest in mouse 3T3L1 cells assessed as accumulation at G2/M phase at 1 to 50 uM by flow cytometry; format: functional, cell-based
3T3-L1 [20] = assay: Induction of cell cycle arrest in mouse 3T3L1 cells assessed as accumulation at G0/G1 phase at 1 to 50 uM after 24 hrs by flow cytometry; format: functional, cell-based
3T3-L1 [21] = assay: Induction of cell cycle arrest in mouse 3T3L1 cells assessed as accumulation at S phase at 25 uM after 24 hrs by flow cytometry (reference value: 18%); format: functional
3T3-L1 [22] = assay: Induction of cell cycle arrest in mouse 3T3L1 cells assessed as accumulation at G0/G1 phase at 25 uM after 24 hrs by flow cytometry (reference value: 42%); format: functional
3T3-L1 [23] = assay: Induction of cell cycle arrest in mouse 3T3L1 cells assessed as accumulation at G2/M phase at 25 uM after 24 hrs by flow cytometry (reference value: 29%); format: functional
[24] = Reduction in C/EBPbeta mRNA expression in mouse 3T3L1 cells after 72 hrs by RT-PCR method; format: functional, cell-based; conditions: 3T3-L1
Outline: (§2)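 3T3-L1 preadipocytes grown in DMEM with 10% FBS at 37 °C under 5% CO2. Differentiation starts 2 days post-confluence (day 0) with IBMX, 100 ng/mL dexamethasone and insulin for 3 d, then insulin in 10% FBS/DMEM for 3 d, then basic medium for 3 d. Compound is added on day 0 and renewed at day 3. Vehicle control receives the same volume of DMSO.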

[25] = Reduction in C/EBPalpha mRNA expression in mouse 3T3L1 cells at 1 to 50 uM after 72 hrs by RT-PCR method; format: functional, cell-based; conditions: 3T3-L1
[26] = Reduction in PPARgamma mRNA expression in mouse 3T3L1 cells at 1 to 50 uM after 72 hrs by RT-PCR method; format: functional, cell-based; conditions: 3T3-L1; outline: as §2

O=Cc1c(-c2nc3ccccc3c(=O)[nH]2)[nH]c2ccccc12
30%: inhibition at 25 µM (3T3-L1 [11])
< 10%: inhibition at 25 µM (3T3-L1 [12])
Non-toxic: Activity [1] | Activity [2] | Activity (HepG2 [8])
40%: Activity (3T3-L1 [22])
57%: Activity (3T3-L1 [23])
active: inhibition (3T3-L1 [3]) Dose-dependent effect | inhibition (3T3-L1 [4]) | inhibition (3T3-L1 [5]) | inhibition (3T3-L1 [6]) | inhibition (HepG2 [9]) Dose-dependent effect | inhibition (3T3-L1 [13]) | inhibition (3T3-L1 [14]) | inhibition (3T3-L1 [15]) | inhibition (3T3-L1 [16]) | inhibition (3T3-L1 [17]) | inhibition (3T3-L1 [18]) | Activity (3T3-L1 [19]) | Activity (3T3-L1 [20]) Dose-dependent effect | Activity [24] Dose-dependent effect | Activity [25] | Activity [26]
5%: Activity (3T3-L1 [21])
50%: inhibition at 25 µM (3T3-L1 [7]) | inhibition at 25 µM (3T3-L1 [10])
